The source made the active and inactive calls. The calls are words filed in the database; no cut-off is given here.
How the values were obtained:
[1] = molecular target: T1, Glycogen synthase kinase-3 (Homo sapiens, UniProt P49840+P49841); test: Maximal glycogen synthesis in rat L6 skeletal muscle cells in response to 1 uM insulin; format: functional, cell-based
How it was run: (§1)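 Rat L6 muscle cells, with glycogen synthesis tracked as 14C-glucose incorporated into glycogen. Maximum glycogen produced by the compound is expressed as a percentage of the maximum produced by 1 µM insulin.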

MDCK = test: Cell permeation in MDCK cells; format: functional, Canis lupus familiaris
[2] = molecular target: T1, Glycogen synthase kinase-3; test: Stimulation of glycogen synthesis in rat skeletal muscle L6 cells
[3] = molecular target: T1, Glycogen synthase kinase-3; test: Inhibition of glycogen synthase kinase-3 (GSK3-beta); format: protein assay
How it was run: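 GSK-3β (20 nM final) in HEPES pH 7.2 with 10 mM MgCl2, 0.1 mg/mL BSA, 1 mM DTT, 0.3 mg/mL heparin. Substrate 2.8 µM biotinylated phospho-primed GS peptide, with 2.5 µM ATP plus [γ-33P]-ATP. Stopped after 40 min with EDTA. Streptavidin SPA beads added and counted. Reported as pIC50.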

[4] = molecular target: T1, Glycogen synthase kinase-3; test: Maximal glycogen synthesis in rat L6 skeletal muscle cells in response to 1 uM insulin (inactive); format: functional, cell-based; how it was run: as §1

T1 sequence (P49840 whole entry, looked up): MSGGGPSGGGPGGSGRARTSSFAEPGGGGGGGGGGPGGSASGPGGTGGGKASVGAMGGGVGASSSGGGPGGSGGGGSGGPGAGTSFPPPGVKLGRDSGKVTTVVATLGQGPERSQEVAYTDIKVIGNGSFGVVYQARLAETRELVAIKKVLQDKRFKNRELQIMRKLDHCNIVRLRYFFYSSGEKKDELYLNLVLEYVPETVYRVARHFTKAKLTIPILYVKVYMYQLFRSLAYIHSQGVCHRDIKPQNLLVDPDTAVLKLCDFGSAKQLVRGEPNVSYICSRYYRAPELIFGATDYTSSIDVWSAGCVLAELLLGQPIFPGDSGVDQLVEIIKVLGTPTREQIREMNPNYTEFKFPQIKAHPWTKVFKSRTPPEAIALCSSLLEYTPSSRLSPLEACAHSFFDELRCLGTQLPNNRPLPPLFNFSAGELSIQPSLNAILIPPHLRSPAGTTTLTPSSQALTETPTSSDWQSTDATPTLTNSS
T1 sequence (P49841 whole entry, looked up): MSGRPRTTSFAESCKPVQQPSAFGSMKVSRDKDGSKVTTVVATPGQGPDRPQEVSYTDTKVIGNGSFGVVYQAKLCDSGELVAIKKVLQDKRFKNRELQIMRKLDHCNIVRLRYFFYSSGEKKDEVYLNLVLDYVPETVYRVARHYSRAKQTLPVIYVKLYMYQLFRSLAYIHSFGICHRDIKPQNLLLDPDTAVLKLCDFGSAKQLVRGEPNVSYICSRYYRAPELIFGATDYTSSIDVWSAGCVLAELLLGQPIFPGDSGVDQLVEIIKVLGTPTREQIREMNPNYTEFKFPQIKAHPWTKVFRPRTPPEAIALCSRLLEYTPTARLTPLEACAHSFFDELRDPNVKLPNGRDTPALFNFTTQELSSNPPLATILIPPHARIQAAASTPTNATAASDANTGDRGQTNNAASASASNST

CN(C)CCNC(=O)c1ccc(/C=N/Nc2ncnc3c2cnn3-c2cccc3[nH]cnc23)cc1 [PYRAZOLOPYRIMIDINE 1]
Max [1]: 76%
Cell permeation (MDCK): 15 nm/s
EC50 [2]: 2.33 µM
Log IC50 [3]: -8.8

O=C(O)c1ccc(/C=N/Nc2ncnc3c2cnn3-c2cccc3[nH]cnc23)cc1
Max [1]: 42%
Cell permeation (MDCK): 17 nm/s
EC50 [2]: 2.73 µM
Log IC50 [3]: -8.3

COc1cccc(-n2ncc3c(N/N=C/c4ccncc4)ncnc32)c1 [GW784752X]
Max [1]: 37%
Cell permeation (MDCK): 127 nm/s
EC50 [2]: 0.22 µM

Fc1ccc(/C=N/Nc2ncnc3c2cnn3-c2ccccc2)cc1
Cell permeation (MDCK): 5 nm/s
Log IC50 [3]: -6.2

COc1cccc(-n2ncc3c(N/N=C/c4ccc(S(C)(=O)=O)cc4)ncnc32)c1 [PYRAZOLOPYRIMIDINE 2]
Max [1]: 19%
Cell permeation (MDCK): 168 nm/s
EC50 [2]: 0.31 µM
Log IC50 [3]: -8.6

COc1cccc(-n2ncc3c(N/N=C/c4ccc(F)cc4)ncnc32)c1 [GW817396X]
Max [4]: inactive
Cell permeation (MDCK): 5 nm/s
Log IC50 [3]: -8.1

C(=N\Nc1ncnc2c1cnn2-c1ccccc1)/c1ccncc1
Max [1]: 48%
Cell permeation (MDCK): 99 nm/s
EC50 [2]: 1.22 µM
Log IC50 [3]: -7

COc1cccc(-n2ncc3c(N/N=C/c4ccc(C(=O)NCCN(C)C)cc4)ncnc32)c1
Max [1]: 26%
Cell permeation (MDCK): 15 nm/s
EC50 [2]: 4 µM
Log IC50 [3]: -7.8

CS(=O)(=O)c1ccc(/C=N/Nc2ncnc3c2cnn3-c2cccc3[nH]cnc23)cc1
Max [1]: 54%
Cell permeation (MDCK): 61 nm/s
EC50 [2]: 0.24 µM
Log IC50 [3]: -8.3

Fc1ccc(/C=N/Nc2ncnc3c2cnn3-c2cccc3[nH]cnc23)cc1
Max [1]: 57%
Cell permeation (MDCK): 92 nm/s
EC50 [2]: 0.23 µM
Log IC50 [3]: -8.2

CN(C)CCNC(=O)c1ccc(/C=N/Nc2ncnc3c2cnn3-c2ccccc2)cc1
Cell permeation (MDCK): 98 nm/s
Log IC50 [3]: -7.7

C(=N\Nc1ncnc2c1cnn2-c1cccc2[nH]cnc12)/c1ccncc1
Max [1]: 45%
Cell permeation (MDCK): 212 nm/s
EC50 [2]: 0.11 µM
Log IC50 [3]: -8.4

COc1cccc(-n2ncc3c(N/N=C/c4ccc(C(=O)O)cc4)ncnc32)c1
Max [1]: 46%
Cell permeation (MDCK): 65 nm/s
EC50 [2]: 1.88 µM
Log IC50 [3]: -7.5
